Measured values from ChEMBL document CHEMBL5678817, “FTBMT, a Novel and Selective GPR52 Agonist, Demonstrates Antipsychotic-Like and Procognitive Effects in Rodents, Revealing a Potential Therapeutic Agent for Schizophrenia” (J Pharmacol Exp Ther, 2017).
Activity calls are given as the source filed them. No cut-off for these calls is given here.

Legend:
[1] = tested on: Mus musculus; assay: Antipsychotic activity in methamphetamine-induced hyperactivity in ICR mouse assessed as minimum effective dose administered orally; format: functional; conditions: route po, read-out: MED
[2] = tested on: Rattus norvegicus; assay: Effect on prolactin level in Wistar rat at 1 mg/kg, po […] by immunoassay; format: functional, organism-based
Outline: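 Male Wistar rats (7 weeks) dosed orally (haloperidol 1 mg/kg among arms) or vehicle. Trunk blood taken into EDTA 1 h later and centrifuged 1600 g, 20 min, 4 °C. Plasma prolactin measured by rat prolactin enzyme immunoassay; n = 4.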

Row | SMILES | minimal effective dose [1] | Activity [2]
1 | Cc1cc2c(s1)Nc1ccccc1N=C2N1CCN(C)CC1 [OLANZAPINE] | 1 mg/kg | –
2 | O=C(CCCN1CCC(O)(c2ccc(Cl)cc2)CC1)c1ccc(F)cc1 | – | Active
